Assay results reported in ChEMBL document CHEMBL3352726, “Constrained bithiazoles: small molecule correctors of defective ΔF508-CFTR protein trafficking” (J Med Chem, 2014).
pEC50: −log10 of the molar value.

These compounds were tested against Cystic fibrosis transmembrane conductance regulator (Homo sapiens, UniProt P13569, F508DEL) (assay: Correction of defective trafficking of human deltaF508 mutant CFTR protein expressed in FRT epithelial cells coexpressing YFP-H148Q/I152L protein assessed as iodide influx for 16 to 20 hrs by fluorescence assay). Settings: read-out: IC50 (the source's name).
Sequence of Cystic fibrosis transmembrane conductance regulator (P13569 as listed by the source): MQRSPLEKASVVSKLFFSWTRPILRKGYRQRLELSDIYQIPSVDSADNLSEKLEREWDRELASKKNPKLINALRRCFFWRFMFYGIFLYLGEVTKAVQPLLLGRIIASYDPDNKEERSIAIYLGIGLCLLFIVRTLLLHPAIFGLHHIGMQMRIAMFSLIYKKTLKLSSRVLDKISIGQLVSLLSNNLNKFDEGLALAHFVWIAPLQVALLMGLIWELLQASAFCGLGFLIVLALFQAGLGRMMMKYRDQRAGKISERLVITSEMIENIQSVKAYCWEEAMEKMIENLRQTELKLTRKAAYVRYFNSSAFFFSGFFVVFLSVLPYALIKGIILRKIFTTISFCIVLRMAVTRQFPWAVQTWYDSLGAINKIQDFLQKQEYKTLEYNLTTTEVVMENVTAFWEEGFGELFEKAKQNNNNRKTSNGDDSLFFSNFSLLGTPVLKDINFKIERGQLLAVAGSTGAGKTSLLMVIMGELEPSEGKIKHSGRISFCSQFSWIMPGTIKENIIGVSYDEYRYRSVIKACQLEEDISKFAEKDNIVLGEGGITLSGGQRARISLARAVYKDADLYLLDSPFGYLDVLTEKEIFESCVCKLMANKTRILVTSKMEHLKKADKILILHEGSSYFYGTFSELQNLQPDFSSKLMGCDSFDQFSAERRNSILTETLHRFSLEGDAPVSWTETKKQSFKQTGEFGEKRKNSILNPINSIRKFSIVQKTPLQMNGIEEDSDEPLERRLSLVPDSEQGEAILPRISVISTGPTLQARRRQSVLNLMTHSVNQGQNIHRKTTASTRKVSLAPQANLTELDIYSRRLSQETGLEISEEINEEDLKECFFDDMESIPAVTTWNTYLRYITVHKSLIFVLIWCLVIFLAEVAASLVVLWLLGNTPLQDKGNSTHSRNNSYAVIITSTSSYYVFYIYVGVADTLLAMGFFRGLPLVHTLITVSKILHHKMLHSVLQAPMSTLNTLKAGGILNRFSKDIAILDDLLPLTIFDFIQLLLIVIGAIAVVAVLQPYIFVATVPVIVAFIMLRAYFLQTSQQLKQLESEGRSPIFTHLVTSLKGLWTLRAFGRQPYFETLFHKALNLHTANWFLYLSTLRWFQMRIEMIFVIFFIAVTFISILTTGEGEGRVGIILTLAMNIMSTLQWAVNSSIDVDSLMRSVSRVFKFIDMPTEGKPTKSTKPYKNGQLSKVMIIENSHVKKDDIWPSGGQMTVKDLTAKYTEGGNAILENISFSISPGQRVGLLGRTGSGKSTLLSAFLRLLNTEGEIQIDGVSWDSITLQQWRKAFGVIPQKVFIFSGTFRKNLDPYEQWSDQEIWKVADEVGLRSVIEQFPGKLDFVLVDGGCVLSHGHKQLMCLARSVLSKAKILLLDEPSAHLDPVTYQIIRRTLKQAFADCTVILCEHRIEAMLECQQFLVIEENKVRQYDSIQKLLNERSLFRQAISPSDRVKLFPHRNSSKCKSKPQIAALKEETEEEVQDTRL
Type: cell-based, Epithelial cell
How it was run: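 FRT cells stably coexpressing human ΔF508-CFTR and YFP-H148Q/I152L, grown 24 h at 37 °C (5% CO2), then exposed 16–20 h to compound at various concentrations; DMSO vehicle negative control and a bithiazole benzamide positive control. Washed, 20 min in PBS with forskolin 20 μM plus genistein 50 μM. YFP fluorescence (ex 500/em 535 nm) read 2 s baseline, then 12 s after iodide-substituted PBS addition. Influx rate came from exponential fit of final 11.5 s, extrapolated initial slope, normalized to background-subtracted initial fluorescence. EC50/Vmax came from four-parameter logistic fit.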

`COc1ccc(Cl)cc1Nc1nc(-c2sc(NC(=O)c3ccccc3)nc2C)cs1` and `COc1ccc(Cl)cc1Nc1nc2c(s1)CCCc1nc(NC(=O)c3ccno3)sc1-2` are within 0.2 log units of each other in pEC50: 5.22 for the first, 5.32 for the second.

`COc1ccc(Cl)cc1Nc1nc2c(s1)CCCc1nc(N)sc1-2` and `COc1ccc(Cl)cc1Nc1nc2c(s1)CCCCc1nc(N)sc1-2` are within 0.2 log units of each other in pEC50: 4.96 for the first, 5.04 for the second.

Going from `COc1ccc(Cl)cc1Nc1nc2c(s1)CCCc1nc(NC(=O)C3CC3)sc1-2` to `COc1ccc(Cl)cc1Nc1nc2c(s1)CCCCc1nc(NC(=O)C3CC3)sc1-2`, the pEC50 rises from 5.05 to 5.35 (0.30 log units). The second is the more potent here.

`COc1ccc(Cl)cc1Nc1nc2c(s1)CCCc1nc(NC(=O)C(C)C)sc1-2` and `COc1ccc(Cl)cc1Nc1nc2c(s1)CCCCc1nc(NC(=O)C(C)C)sc1-2` are within 0.2 log units of each other in pEC50: 5.24 for the first, 5.06 for the second.

Compared with `CCC(C)C(=O)Nc1nc2c(s1)-c1nc(Nc3cc(Cl)ccc3OC)sc1CCC2` (stereo not drawn), `CCC(C)C(=O)Nc1nc2c(s1)-c1nc(Nc3cc(Cl)ccc3OC)sc1CCCC2` (stereo not drawn) is 0.36 log units higher in pEC50: 5.18 for the first, 5.54 for the second.

`COC(=O)CCC(=O)Nc1nc2c(s1)-c1nc(Nc3cc(Cl)ccc3OC)sc1CCC2` and `COC(=O)CCC(=O)Nc1nc2c(s1)-c1nc(Nc3cc(Cl)ccc3OC)sc1CCCC2` are within 0.2 log units of each other in pEC50: 5.06 for the first, 5.08 for the second.

First: COc1ccc(Cl)cc1Nc1nc2c(s1)CCCCc1nc(NC(=O)C(C)(C)C)sc1-2
Second: COc1ccc(Cl)cc1Nc1nc2c(s1)CCCc1nc(NC(=O)C(C)(C)C)sc1-2
The pEC50 of the first is 0.25 log units lower: 5.39 for the first, 5.64 for the second.

Going from `COc1ccc(Cl)cc1Nc1nc2c(s1)CCCCc1nc(NC(=O)c3ccno3)sc1-2` to `CN(C)c1ccc(Cl)cc1Nc1nc2c(s1)CCCCc1nc(NC(=O)C(C)(C)C)sc1-2`, the pEC50 rises from 5.18 to 5.68 (0.50 log units).

Going from `CN(C)c1ccc(Cl)cc1Nc1nc2c(s1)CCCc1nc(NC(=O)C(C)(C)C)sc1-2` to `CN(C)c1cccc(Nc2nc3c(s2)CCCc2nc(NC(=O)C(C)(C)C)sc2-3)c1`, the pEC50 rises from 5.16 to 5.66 (0.50 log units). The second is the more potent here.

`Cc1cccnc1Nc1nc2c(s1)CCCc1nc(NC(=O)C(C)(C)C)sc1-2` and `Cc1cccnc1Nc1nc2c(s1)CCCCc1nc(NC(=O)C(C)(C)C)sc1-2` are within 0.2 log units of each other in pEC50: 5.14 for the first, 5.28 for the second.

Going from `COc1ccc([N+](=O)[O-])cc1Nc1nc2c(s1)CCCc1nc(NC(=O)C(C)(C)C)sc1-2` to `COc1ccc([N+](=O)[O-])cc1Nc1nc2c(s1)CCCCc1nc(NC(=O)C(C)(C)C)sc1-2`, the pEC50 rises from 5.44 to 6.05 (0.61 log units). The second is the more potent here.

`CN(C)c1cccc(Nc2nc3c(s2)CCCCc2nc(NC(=O)C(C)(C)C)sc2-3)c1` gave a pEC50 of 5.28.
